According to ChEMBL document CHEMBL2375246, “In silico identification of poly(ADP-ribose)polymerase-1 inhibitors and their chemosensitizing effects against cisplatin-resistant human gastric cancer cells” (Bioorg Med Chem Lett, 2013):
Calls of active or inactive are those of the source. No cut-off for these calls is given here.

Key:
[1] = target: Poly [ADP-ribose] polymerase 1 (Homo sapiens, UniProt P09874); assay: Inhibition of PARP1 (unknown origin) after 15 mins by fluorometric analysis
[2] = Cytotoxicity against human YCC-3 cells after 36 hrs by MTS assay; assay type: cell-based; details: YCC-3, 36 h
Summary of the method: (§1)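 Cells (YCC-3 parent, or YCC-3/D cisplatin-resistant line kept at 2.5 µg/mL cisplatin) seeded at 5000 cells/well, incubated overnight at 37 °C/5% CO2, then exposed to compound for 36 h. Medium replaced with MTS-containing medium for 2 h at 37 °C, absorbance read at 490 nm. Triplicate; IC50 taken from plot of % growth inhibition vs concentration.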

[3] = tested on: YCC-3; assay: Potentiation of cisplatin-induced cytotoxicity against human YCC-3 cells assessed as reduction in cisplatin IC50 at 50 uM incubated for 8 hrs prior to cisplatin-addition measured after 36 hrs by MTS assay; assay type: functional, cell-based
[4] = tested on: YCC-3/D; assay: Potentiation of cisplatin-induced cytotoxicity against human YCC-3/D cells assessed as reduction in cisplatin IC50 at 50 uM incubated for 8 hrs prior to cisplatin-addition measured after 36 hrs by MTS assay; assay type: functional, cell-based
Summary of the method: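 Pretreatment format: cells seeded at 2500 cells/well, incubated overnight at 37 °C/5% CO2, exposed to PARP-1 inhibitor at 50 µM for 8 h. Inhibitor medium removed, cisplatin added over a concentration series for 36 h. MTS added for 2 h at 37 °C, absorbance read at 490 nm. Triplicate; cisplatin IC50 from % growth inhibition vs cisplatin concentration.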

[5] = tested on: YCC-3/D; assay: Potentiation of cisplatin-induced cytotoxicity against human YCC-3/D cells assessed as reduction in cisplatin IC50 at 50 uM co-treated with cisplatin after 36 hrs by MTS assay; assay type: functional, cell-based
[6] = Cytotoxicity against human YCC-3/D cells after 36 hrs by MTS assay; assay type: cell-based; summary of the method: as §1

Poly [ADP-ribose] polymerase 1, sequence (P09874 whole entry): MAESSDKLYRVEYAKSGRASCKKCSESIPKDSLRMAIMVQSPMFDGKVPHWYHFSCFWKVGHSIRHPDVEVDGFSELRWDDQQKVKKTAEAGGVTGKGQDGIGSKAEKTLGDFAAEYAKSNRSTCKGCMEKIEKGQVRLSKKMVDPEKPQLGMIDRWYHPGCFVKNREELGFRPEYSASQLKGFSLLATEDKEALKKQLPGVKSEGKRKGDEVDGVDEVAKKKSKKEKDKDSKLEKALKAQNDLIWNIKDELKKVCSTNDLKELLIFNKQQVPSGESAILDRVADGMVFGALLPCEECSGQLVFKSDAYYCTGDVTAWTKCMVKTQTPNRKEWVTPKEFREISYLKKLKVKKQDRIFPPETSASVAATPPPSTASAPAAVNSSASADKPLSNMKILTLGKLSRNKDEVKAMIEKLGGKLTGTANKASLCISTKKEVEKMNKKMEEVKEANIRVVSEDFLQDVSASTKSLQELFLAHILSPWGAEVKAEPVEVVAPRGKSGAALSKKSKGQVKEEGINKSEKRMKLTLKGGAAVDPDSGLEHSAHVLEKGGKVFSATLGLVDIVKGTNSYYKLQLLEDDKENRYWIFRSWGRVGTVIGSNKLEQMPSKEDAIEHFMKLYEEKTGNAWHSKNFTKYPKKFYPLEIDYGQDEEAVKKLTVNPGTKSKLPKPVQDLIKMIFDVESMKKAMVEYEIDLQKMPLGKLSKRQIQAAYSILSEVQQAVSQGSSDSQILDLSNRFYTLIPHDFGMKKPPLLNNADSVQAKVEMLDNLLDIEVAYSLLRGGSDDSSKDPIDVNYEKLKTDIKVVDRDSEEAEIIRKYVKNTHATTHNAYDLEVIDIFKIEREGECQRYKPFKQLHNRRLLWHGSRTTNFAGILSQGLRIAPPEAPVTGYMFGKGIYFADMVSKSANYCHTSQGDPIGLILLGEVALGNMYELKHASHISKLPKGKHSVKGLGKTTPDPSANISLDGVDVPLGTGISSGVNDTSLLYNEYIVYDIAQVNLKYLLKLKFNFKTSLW

| Compound | IC50 [1] | IC50 [2] | Activity [3] | Activity [4] | Activity [5] | IC50 [6] |
| --- | --- | --- | --- | --- | --- | --- |
| CCCCc1nc2ccccc2c(=O)[nH]1 | 8890 nM |  |  |  |  |  |
| COc1ccccc1N1CCN(CCCc2nc3ccccc3c(=O)[nH]2)CC1 | 189 nM |  |  |  |  |  |
| O=c1[nH]c(CCCN2CCC(c3ccccc3)CC2)nc2ccccc12 | 79 nM | 126000 nM | inactive | Active | inactive | 96300 nM |
| O=c1[nH]c(CCCN2CCN(c3cccc(Cl)c3)CC2)nc2ccccc12 | 1010 nM |  |  |  |  |  |
| O=c1[nH]c(CCCN2CCC(c3ccc(Cl)cc3)CC2)nc2ccccc12 | 388 nM |  |  |  |  |  |
| O=c1[nH]c(CCCN2CC=C(c3ccc(F)cc3)CC2)nc2ccccc12 | 304 nM |  |  |  |  |  |
| O=c1[nH]c(CCCN2CCN(c3ccc(F)cc3)CC2)nc2ccccc12 | 77 nM | > 200000 nM | inactive | Active | inactive | > 200000 nM |
